Compound activity from PubChem BioAssay.
Shown are actives, neighbours in structure and some others; about 4.1% of the full set was active somewhere.
FLuc inh counter = inhibits firefly luciferase, flagging false hits in luciferase inhibition screens; P08659; ATPLite firefly luciferase biochemical luminescence, 10 min; inhibition, % at 10 µM; hit rate 1.5% among 200,000;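 active = inhibition above about 50% when tested at 10 µM, limit read from the data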
Target sequence (P08659 whole entry, looked up): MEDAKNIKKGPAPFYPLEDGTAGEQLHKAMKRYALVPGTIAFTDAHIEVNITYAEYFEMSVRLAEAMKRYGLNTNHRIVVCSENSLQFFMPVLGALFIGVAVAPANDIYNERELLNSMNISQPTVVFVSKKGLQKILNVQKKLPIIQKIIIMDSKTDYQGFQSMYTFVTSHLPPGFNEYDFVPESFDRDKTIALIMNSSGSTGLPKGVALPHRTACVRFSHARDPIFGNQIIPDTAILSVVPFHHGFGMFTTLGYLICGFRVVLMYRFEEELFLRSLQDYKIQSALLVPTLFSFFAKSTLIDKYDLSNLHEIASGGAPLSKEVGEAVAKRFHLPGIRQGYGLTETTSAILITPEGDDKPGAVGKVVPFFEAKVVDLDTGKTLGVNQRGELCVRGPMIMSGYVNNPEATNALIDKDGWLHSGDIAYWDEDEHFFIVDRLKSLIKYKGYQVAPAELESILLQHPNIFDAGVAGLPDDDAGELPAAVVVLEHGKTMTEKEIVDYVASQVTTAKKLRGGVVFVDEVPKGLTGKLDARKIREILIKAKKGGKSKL
FLuc stim CS = firefly luciferase counter-screen for stimulation assays | ATPlite luciferase biochemical, luminescence, 10 min; 0 = ATP-free wells, 1 = DMSO control | activation factor at 10 µM | 200,000 tested, under 10 active | AID 1027;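 active = luciferase activation factor, scaled between plate controls, of at least 2 with compound at 10 µM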
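System: luciferase plus luciferin reagent, cell-free; medium: PBS as buffer for the ATP substrate; dosing: test compounds dosed from 2 mM stocks in 100% DMSO; timing: 10 min post-reagent at room temperature; measured by: luminescence measurement of luciferase light output; evaluation: luciferase activation, seen as luminescence increase over controls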
STAT1 activator = increases IFN-gamma driven STAT1 reporter signal; NIH 3T3 STAT1-luciferase reporter, luminescence; 100% = IFN-gamma alone, no compound; activation (% of control), % at 5.5 µM; hit rate 2.6% among 200,000;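 active = activation above the screen-wide mean activation plus 3 SD, cut at about 130% in these data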;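 also: raw ratio to IFN-gamma control signal so 100% means no change and 0% no light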
NF-kB expr up = raises NF-kB expression in human neuronal cells; NF-kB reporter expression; stronger effect = higher value; AID 1239; fold change at 12.5 µM; hit rate 1.6% among 190,000; in the data active = fold change above about 3.3
APP 5'UTR act = activates APP 5'UTR luciferase reporter | activation, % at 2 µM | hit rate 1% among 190,000 | SH-SY5Y APP 5'UTR luciferase reporter, luminescence; zero percent = DMSO vehicle wells | AID 1276;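 active = activation above a set limit, based on mean plus 3 SD of controls, cut at about 140% in these data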
Active calls of the source: *.

CCC(=O)c1ccc(OCC(=O)O)cc1 was read as FLuc inh counter -3, FLuc stim CS 1, STAT1 activator 103, NF-kB expr up 1 and APP 5'UTR act -13.
Screening Cc1ccc(CSc2nc3ccncc3[nH]2)cc1 returned FLuc inh counter 98*, FLuc stim CS 0, STAT1 activator 35, NF-kB expr up 5.2* and APP 5'UTR act 148*.
`O=C(NCCN1CCOCC1)c1cc(-c2cccs2)on1` gave FLuc inh counter -2, FLuc stim CS 1, STAT1 activator 116, NF-kB expr up 5.8* and APP 5'UTR act 20.
`Cc1ccc(C(=O)c2cc3ccccc3o2)cc1[N+](=O)[O-]` gave FLuc inh counter 1, FLuc stim CS 1, STAT1 activator 139*, NF-kB expr up 2 and APP 5'UTR act 79.
Screening COc1cc(SC)ccc1C(=O)Nc1ccc2c(c1)OCCO2 returned FLuc inh counter 83*, FLuc stim CS 0.2, STAT1 activator 130*, NF-kB expr up 4.6* and APP 5'UTR act 155*.
Cc1ccc(N(CC(=O)NC(C)(C)C)C(=O)CS(=O)CC(=O)Nc2ccc3c(c2)OCO3)cc1 (stereo not drawn) was read as FLuc inh counter 0, FLuc stim CS 1, STAT1 activator 100, NF-kB expr up 0.96 and APP 5'UTR act 4.
Nc1nc(-c2ccc(-c3ccccc3)cc2)cs1 was read as FLuc inh counter 72*, FLuc stim CS 0.3, STAT1 activator 141*, NF-kB expr up 7.9* and APP 5'UTR act 179*.
`N#CCCN(C(=O)COc1ccc(F)cc1Br)c1ccccc1F` gave FLuc inh counter -4, FLuc stim CS 1, STAT1 activator 99, NF-kB expr up 1.1 and APP 5'UTR act 2.
Nc1cc(C(F)(F)F)cc2c1SCC(=O)N2 was read as FLuc inh counter -5, FLuc stim CS 1.1, STAT1 activator 104, NF-kB expr up 1 and APP 5'UTR act -8.
COc1ccc(OC)c(NC(=O)c2cnc3ccccn3c2=O)c1 was read as STAT1 activator 103 and APP 5'UTR act 2.
`CC1CN(c2ncnc3c2cnn3-c2ccc(Cl)cc2)CC(C)O1` (stereo not drawn) gave FLuc inh counter 16, FLuc stim CS 0.8, STAT1 activator 147*, NF-kB expr up 1.5 and APP 5'UTR act 47.
For CCOC(=O)Nc1sc(C)nc1-c1ccccc1 the results were FLuc inh counter -8, FLuc stim CS 1.1, STAT1 activator 104, NF-kB expr up 1 and APP 5'UTR act 5.
For COc1ccc(-c2cc(N3C(=O)Nc4ccccc4N3O)n[nH]2)cc1 the results were FLuc inh counter 33, FLuc stim CS 0.7, STAT1 activator 101, NF-kB expr up 0.97 and APP 5'UTR act 14.
O=C(NC1CCCCCCC1)c1ccc2c(c1)OCO2 was read as FLuc inh counter 43, FLuc stim CS 0.6, STAT1 activator 125, NF-kB expr up 6.9* and APP 5'UTR act 153*.
`CCCCN(CC)CCNC(=O)CN1C(=O)COc2ccc(S(=O)(=O)N3CCCC3)cc21` gave FLuc inh counter -2, FLuc stim CS 1, STAT1 activator 104, NF-kB expr up 0.95 and APP 5'UTR act -19.
Cc1nn(C(=O)CNC(=O)c2ccccc2)c(C)c1C was read as FLuc inh counter 8, FLuc stim CS 0.9, STAT1 activator 113, NF-kB expr up 0.91 and APP 5'UTR act -8.
For COCCN=c1scc(C)n1/N=C/C1CC2C=CC1C2 (stereo not drawn) the results were FLuc inh counter -3, FLuc stim CS 1, STAT1 activator 98, NF-kB expr up 1.1 and APP 5'UTR act -2.
For Fc1ccc(Nc2ccnc(Nc3ccc(F)cc3)n2)cc1 the results were FLuc inh counter 5, FLuc stim CS 0.9, STAT1 activator 137*, NF-kB expr up 2.9 and APP 5'UTR act 77.
`CC(C)(C)c1ccc(OCCNC(=O)Cc2ccc(F)cc2)cc1` gave FLuc inh counter -7, FLuc stim CS 1.1, STAT1 activator 95, NF-kB expr up 0.95 and APP 5'UTR act 5.
`CCOC(=O)C1(CCOc2ccccc2)CCN(Cc2ccncc2)CC1` gave FLuc inh counter -1, FLuc stim CS 1, STAT1 activator 83, NF-kB expr up 1.1 and APP 5'UTR act -7.
`O=C(Cc1cccs1)N/N=C/C(Cl)=C/c1ccccc1` gave FLuc inh counter -3, FLuc stim CS 1, STAT1 activator 147*, NF-kB expr up 1.1 and APP 5'UTR act 65.
CC(C)CCNC(=O)C(=O)Nc1ccccc1 was read as FLuc inh counter 10, FLuc stim CS 0.9, STAT1 activator 129*, NF-kB expr up 3 and APP 5'UTR act 130.
Screening CC(=O)N(C)c1ccc(OCC(O)Cn2c3ccc(Cl)cc3c3cc(Cl)ccc32)cc1 (stereo not drawn) returned FLuc inh counter -2, FLuc stim CS 1, STAT1 activator 95, NF-kB expr up 0.48 and APP 5'UTR act -18.
For COC(=O)Cc1ccc(NC(=S)N2CCN(C)CC2)cc1 the results were FLuc inh counter 56*, FLuc stim CS 0.4, STAT1 activator 108, NF-kB expr up 1 and APP 5'UTR act 26.
Screening Cc1cc(/C=C(\C#N)c2nc3ccccc3[nH]2)c(C)n1C returned FLuc inh counter 78*, FLuc stim CS 0.2, STAT1 activator 142*, NF-kB expr up 2.7 and APP 5'UTR act 57.
`COc1cc2c(cc1NC(=O)C(C)OC(=O)c1ccc(S(=O)(=O)Nc3ccccc3Cl)cc1)oc1ccccc12` (stereo not drawn) gave FLuc inh counter -5, FLuc stim CS 1.1, STAT1 activator 102 and APP 5'UTR act 35.
Cc1cn2c(nc(=O)c3cccnc32)s1 was read as FLuc inh counter -2, FLuc stim CS 1, STAT1 activator 100, NF-kB expr up 1.1 and APP 5'UTR act -8.
CC(C)CCNCC(=O)NC(c1ccccc1)c1ccccc1 was read as FLuc inh counter -3, FLuc stim CS 1, STAT1 activator 95, NF-kB expr up 1.3 and APP 5'UTR act 15.
`CS(=O)(=O)N1N=C(c2ccccc2)CC1c1ccc2c(c1)OCO2` (stereo not drawn) gave FLuc inh counter 3, FLuc stim CS 1, STAT1 activator 137*, NF-kB expr up 2 and APP 5'UTR act 0.
For CCOC(=O)c1ccc(NC(=S)Nc2ccccn2)cc1 the results were FLuc inh counter 3, FLuc stim CS 1, STAT1 activator 129*, NF-kB expr up 1.7 and APP 5'UTR act 52.
Nc1c(C(=O)c2ccc(Cl)cc2)sc2nc3c(cc12)CCC3 was read as FLuc inh counter 1, FLuc stim CS 1, STAT1 activator 113, NF-kB expr up 1.1 and APP 5'UTR act 135*.
O=C(/C=C\Nc1ccc2c(c1)OCO2)c1ccccn1 was read as FLuc inh counter 95*, FLuc stim CS 0, STAT1 activator 21, NF-kB expr up 1.3 and APP 5'UTR act 120.
